Test: Toxicity liver stage against HepG2, at 10uM
Type: cell-based
Set-up: test concentration 10 uM, cell line HepG2-A16-CD81EGFP
Conditions: human, HepG2-A16-CD81EGFP cells; read-out: INHIBITION
Procedure, shortened: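 Uninfected HepG2-A16-CD81EGFP cells, 3 × 10^3 per well, 1536-well, plated on prespotted compound at 10 μM final, parasite-free screening media added to match infected plates; puromycin 10 μM positive, DMSO 0.5% negative; run in parallel with 48 h PbLuc assay at 37 °C, 5% CO2; viability by CellTiter-Glo luminescence, normalized to controls.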

Structure (SMILES)	cytotoxicity at 10 µM
CC(=O)N1CCC(NC2(Cc3cc(CN(C)C)on3)COC2)CC1	-1.38%
CN(C)C(CNS(=O)(=O)c1cc(F)ccc1F)c1cccn1C (stereo not drawn)	1.33%
CCN1C[C@@H]2CN(S(=O)(=O)c3cccs3)C[C@@H]2C1=O	-2.42%
CN1C(=O)CC2(CCNCC2)c2ccccc21	-3.92%
COCC(=O)N1CCC2(CC1)CC(N1CCOCC1)c1ccc(C)cc12 (stereo not drawn)	-116%
CN1CCC2(Cc3ccccc3NC2=O)C1 (stereo not drawn)	9.82%
CCN1CCc2onc(CNc3ncccn3)c2C1	0.927%
CSCC[C@H](NC(=O)Cn1ccc2c(Cl)cccc21)C(=O)O	4.18%
O=C(c1cn(-c2cc(N3CCOCC3)ncn2)cn1)N1CCSCC1	-18.3%
Cc1cccc(CS(=O)(=O)NCC(O)Cc2ccccc2)c1 (stereo not drawn)	-19.5%
CCC(CO)NC(=O)c1ccc2ccc(N(C)CC3CC3)n2c1 (stereo not drawn)	4.82%
Cc1cccc(CN2C[C@@H]3CCCO[C@@H]3[C@H](NS(C)(=O)=O)C2)n1	-8.06%
Nc1nnnn1NCc1ccccc1C(F)(F)F	5.56%
CC(=O)NCc1ccc(-c2ccccc2C(=O)O)cn1	1%
CCN(CC)S(=O)(=O)N1C[C@@H](O)[C@H](Oc2cccc(F)c2)C1	9.73%
Cc1ccc(CC2COCCN(S(C)(=O)=O)C2)nc1 (stereo not drawn)	-0.56%
CC(=O)N1CCC[C@@H](NCc2ccc(F)cc2)[C@@H]1c1ccc(C)s1	-22.1%
Cc1cc(-c2cnc(C3CC3)nc2CN(C)C(=O)c2ccccn2)on1	-45%
Cc1c(C(=O)N2CCC2)nnn1-c1ccc2ncccc2c1	-2.29%
Cc1nc(CSCCC(=O)Nc2cccc(N3CCNC3=O)c2)cs1	5.31%
CC1CS(=O)(=O)CCN1CCCc1ccc(Cl)cc1 (stereo not drawn)	9.28%

Structure (SMILES)	cytotoxicity at 10 µM
CC(C)Oc1cccc(CN(C)C(=O)Cc2ccon2)c1	-2.09%
CCSCCC(C)NC(=O)Nc1cccn(C)c1=O (stereo not drawn)	-2.19%
NC(=O)Nc1cccc(CNC(=O)CCCc2ccccc2)c1	-10.1%
O=C1CCCN1CCN1CCCC(c2ccn[nH]2)C1 (stereo not drawn)	-16.7%
Cc1nc(CN2CCCN(Cc3nc4ccccc4o3)CC2)no1	12.3%
O=C(NCCOc1ccc(Cl)cn1)Nc1cccnc1	-2.3%
CSc1ccc(NC(=O)NCc2nncn2C2CC2)cc1F	0%
CCCNC(=O)NCc1ccccc1NS(=O)(=O)c1ccccc1	10.3%
COCc1ccccc1C(=O)N1CCN(C2=NCC(C)(C)S2)CC1	6.11%
CC(C)CNC(=O)CC1OCCc2ccsc21 (stereo not drawn)	-3.49%
O=C(CC1CCCO1)Nc1cccc(N2CCN(CC3CC3)CC2)c1 (stereo not drawn)	-0.699%
CCN1CCN(C(=O)C2CCCc3[nH]ncc32)CC1 (stereo not drawn)	-1.21%
COc1ccc(CN(C)C(=O)NC(C)c2nncn2C)cc1F (stereo not drawn)	-2.85%
CC(C)C(C(=O)N1CCN(Cc2ccccn2)CC1)n1cncn1 (stereo not drawn)	-14.5%
COCCCN1CCC(NC(=O)C2CC2)CC1	-5.02%
CC(C)CNC(=O)CNC(=O)NC(C)COc1ccccc1F (stereo not drawn)	-0.956%
CCS(=O)(=O)NCCCNc1cc(N2CCCC2CO)ncn1 (stereo not drawn)	2.2%
Cc1nc(C)n(CC2CN(CCc3ccccn3)CCO2)n1 (stereo not drawn)	4.89%
CC(C)Cn1cc(NCc2cscn2)cn1	3.86%
Cc1noc(C2CCCN(CC(=O)N3CCNC(=O)C3)C2)n1 (stereo not drawn)	-13%
CC(C)n1ccc(=O)nc1SC1CCN(c2ccccc2F)C1=O (stereo not drawn)	11.8%

Structure (SMILES)	cytotoxicity at 10 µM
CCN(CC)C(=O)COc1ccnc2cc(OC)ccc12	-2.17%
O=C(c1ccc(F)cc1F)N1CCN(C(=O)C2CCCCC2)CC1	-0.876%
CC(C)CN(CC(O)c1ccc(F)cc1)C(=O)c1cnsn1 (stereo not drawn)	-6.87%
Cn1cccc1C(=O)N1CCN2C[C@H](Oc3cccnc3)C[C@H]2C1	3.58%
CCN(CC)c1ncccc1CNC(=O)c1cnn(CC)c1	-8.2%
Cc1ccccc1C(C(=O)NCc1nc(-c2ncccn2)no1)N(C)C (stereo not drawn)	3.09%
C=Cc1cccc(CN(Cc2cnn(C)c2)C2CC2)c1	3%
Cn1ncc2c(N3CCN4CCCCC4C3)nc(C3CCCC3)nc21 (stereo not drawn)	-139%
CCNc1ncc(CN(Cc2ccccc2)CC(C)CO)cn1 (stereo not drawn)	6.33%
CCCc1nc(C)cc(N2CCC3(CCC(=O)N(CCCO)C3)CC2)n1	-5.81%
COc1cnc(N2C[C@H](CO)C[C@H](CN3CCOCC3)C2)nc1	-8.11%
COc1cc(F)ccc1-c1nc2c([nH]1)c(C1CC1)nn2C	-1.72%
CCc1nc(N2CCN(Cc3ncccc3C)CC2)c2cnn(C)c2n1	-6.46%
Cc1cnn(CCCn2c(C)cc(C(F)(F)F)cc2=O)c1	0.529%
O=C(O)[C@]12CCCN(Cc3cccnc3)[C@@H]1CCN(c1cnccn1)C2	4.63%
Cc1cc2nc(-c3ccccc3)cc(NCC3CCS(=O)(=O)C3)n2n1 (stereo not drawn)	1.38%
COc1cccc(OC)c1C(=O)N1C[C@@H](CN(C)C)[C@@H](CO)C1	-4.51%
CCOc1cccc(C(C(=O)O)N(C)Cc2cc(C)no2)c1 (stereo not drawn)	4.64%
Cc1cc(N2CCOC(C(F)(F)F)C2)nc(-c2ccccc2)n1 (stereo not drawn)	-1.23%
Cc1ccc(N2CCC(N3C[C@@H](CN(C)C)[C@@H](CO)C3)CC2)cc1	-0.608%
CCn1nc(CC(C)C)cc1C(=O)NCCCOC	-18.8%

Structure (SMILES)	cytotoxicity at 10 µM
Cc1cccc(C(=O)N2CCC(Cc3cnc4[nH]ccc4c3)CC2)n1	12.2%
CN(Cc1cnn(C)c1)C(=O)NCCc1ccc2c(c1)OCO2	-12.4%
Cc1cccc(CN2CCN(C(=O)c3cc(C4CC4)[nH]n3)CC2)c1	-5.38%
Cc1ccc(NC2CCN(C(=O)CCNc3ncccn3)CC2)nn1	-7.69%
CCn1ccnc1CN1CCCN(C(=O)c2ccnc(C)n2)CC1	-12.2%
Cc1ncc(CN2CCOC(CNc3cccnn3)C2)s1 (stereo not drawn)	-19.8%
CN(Cc1noc(C2CC2)n1)C1CCN(CCS(C)(=O)=O)C1 (stereo not drawn)	-14.9%
O=C(c1cnc(-c2ncccn2)s1)N1CCCC1Cn1cccn1 (stereo not drawn)	-5.97%
Cc1ccccc1OCCCC(=O)NC(C)c1nnc2n1CCC2 (stereo not drawn)	-11.5%
Cc1nnc(NC(=O)CN2CCCC2c2c(C)nn(C)c2C)s1 (stereo not drawn)	-14.1%
COc1ccccc1CC(=O)N1CCCC(c2cc(C)[nH]n2)C1 (stereo not drawn)	-21%
CC(NC(=O)NCc1cccc(N2CCCC2=O)c1)c1ccccc1 (stereo not drawn)	4.52%
Cc1ccc(NCc2cncc3c2CCN(C(=O)C2CC=CC2)C3)nn1	-2.42%
CC(C)N1CCC2(C=C(C(=O)NC3CC3)c3ccccc32)CC1	1.29%
CCOC1COC2(CCN(Cc3ccc(F)cc3)CC2)C1 (stereo not drawn)	-0.508%
O=C(c1ccc(F)cc1)N1CCC2(CC1)CC(N1CCOCC1)C2	-7.52%
CC[C@@H]1N(Cc2ccc(C)s2)CCC[C@]12CCC(=O)N2C	4.94%
Cc1occc1C(=O)Nc1cccc(C(=O)OCC2CCCN2)c1 (stereo not drawn)	-2.09%
CC1CCN(C(=O)[C@@H]2C[C@@H]3CCN(CC4CCOCC4)C[C@@H]3O2)CC1	7.13%
CCCNc1c(NC(=O)NCCOC)c(=O)oc2ccccc12	-6.23%
